This passage reports Activity and MIC results from ChEMBL document CHEMBL1255328, “Transcriptional and translational control of the mlr operon, which confers resistance to seven classes of protein synthesis inhibitors” (2008).

Assay [1] concerns Staphylococcus aureus. The assay is described as follows: Antimicrobial activity against methicillin-resistant Staphylococcus aureus RN4220 harboring erm(B) and cfr gene assessed as modification of A2503 site in 23S rRNA. It is filed as functional.
The subject of assay [2] is Staphylococcus aureus. Description: Antimicrobial activity against erm(B) and cfr-deficient Staphylococcus aureus RN4220 harboring plasmid LI50 by broth microdilution method. Background: In broth dilution the organism is exposed to a series of concentrations in liquid medium.
Assay [3] relates to Staphylococcus aureus. The assay is described as follows: Antimicrobial activity against methicillin-resistant Staphylococcus aureus RN4220 harboring erm(B) and cfr gene assessed as modification of A2058 site in 23S rRNA. Type of assay: functional.
Assay [4] concerns Staphylococcus aureus. The assay is described as follows: Antimicrobial activity against Staphylococcus aureus RN4220 harboring erm(B) and cfr gene by broth microdilution method.
The test system of assay [5] is Staphylococcus aureus. The assay is described as follows: Antimicrobial activity against Staphylococcus aureus RN4220 harboring plasmid MS2 by broth microdilution method. It is filed as functional. The method, boiled down:
(§1)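 S. aureus RN4220 carrying the relevant shuttle plasmid, introduced by electroporation and selected on LB agar with 10 µg/ml chloramphenicol. MICs by broth microdilution per accepted recommendations. Disk diffusion: ca. 10^7 cells in 4 ml 0.6% soft agar over 1.5% LB agar with 10 µg/ml chloramphenicol. Paper disks (5 mm) held 20 µg erythromycin or 30 µg florfenicol. Plates incubated overnight at 37°C and photographed.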

The test system of assay [6] is Staphylococcus aureus. The assay is described as follows: Antimicrobial activity against methicillin-resistant Staphylococcus aureus CM05 assessed as modification of A2503 site in 23S rRNA. It is filed as functional.
In assay [7] the test system is Staphylococcus aureus. The assay is described as follows: Antimicrobial activity against Staphylococcus aureus RN4220 harboring erm(B) promoter-deficient plasmid MS2 by broth microdilution method.
The subject of assay [8] is Staphylococcus aureus. The assay is described as follows: Antimicrobial activity against Staphylococcus aureus RN4220 harboring cfr gene with mutagenized first codon CAG. Type of assay: functional. The method, boiled down: as §1
In assay [9] the test system is Staphylococcus aureus. The assay is described as follows: Antimicrobial activity against methicillin-resistant Staphylococcus aureus CM05 assessed as modification of A2058 site in 23S rRNA. It is filed as functional.
The test system of assay [10] is Staphylococcus aureus. The assay is described as follows: Antimicrobial activity against Staphylococcus aureus RN4220 harboring cfr gene with mutagenized second codon CAG. Type of assay: functional. The method, boiled down:
as §1

In assay [11] the test system is Staphylococcus aureus. The assay is described as follows: Antimicrobial activity against Staphylococcus aureus RN4220 harboring plasmid LI50 by broth microdilution method. It is filed as functional. The procedure, abridged:
as §1

The subject of assay [12] is Staphylococcus aureus. The assay is described as follows: Antimicrobial activity against erm(B)-deficient Staphylococcus aureus RN4220 harboring cfr gene by broth microdilution method. Type of assay: functional. The method, boiled down:
as §1

In assay [13] the test system is Staphylococcus aureus. Description: Antimicrobial activity against cfr-deficient Staphylococcus aureus RN4220 harboring erm(B) gene by broth microdilution method. It is filed as functional. The procedure, abridged:
as §1

Assay [14] deals with Staphylococcus aureus. Description: Antimicrobial activity against methicillin-resistant Staphylococcus aureus CM05 by broth microdilution method. Type of assay: functional. The procedure, abridged:
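Clinical MRSA strain CM05. MICs determined by broth microdilution following accepted recommendations.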

In brackets after ≈: the same amount, converted by molar mass. Bounds are passed on as bounds.

The term MIC denotes the least concentration at which growth counts as inhibited. A higher MIC goes with a less susceptible organism. As to `CS(=O)(=O)c1ccc([C@@H](O)[C@@H](CF)NC(=O)C(Cl)Cl)cc1` [FLORFENICOL], the Activity in assay [1] stood at 16%; in assay [3], 20%; in assay [6], 20%; in assay [9], 32%. The minimal inhibitory concentration (MIC) in [2] is 4 µg/mL (≈ 11.2 µM); in assay [4], 128 µg/mL (≈ 357 µM); in assay [5], 128 µg/mL (≈ 357 µM); in assay [7], 4 µg/mL (≈ 11.2 µM); in assay [8], 128 µg/mL (≈ 357 µM); in [10], 4 µg/mL (≈ 11.2 µM). The same compound had an MIC in assay [11] of 4 µg/mL (≈ 11.2 µM).

Turning to `CC[C@H]1OC(=O)C[C@@H](O)[C@H](C)[C@@H](O[C@@H]2O[C@H](C)[C@@H](O[C@H]3C[C@@](C)(O)[C@@H](O)[C@H](C)O3)[C@H](N(C)C)[C@H]2O)[C@@H](CC=O)C[C@@H](C)C(=O)/C=C/C(C)=C/[C@@H]1CO[C@@H]1O[C@H](C)[C@@H](O)[C@@H](OC)[C@H]1OC` [TYLOSIN], the minimal inhibitory concentration (MIC) was 1 µg/mL (≈ 1.09 µM) in [2]; 6000 µg/mL (≈ 6550 µM) in assay [4]; over 1020 µg/mL in [5]; 2 µg/mL (≈ 2.18 µM) in [12]; 2000 µg/mL (≈ 2180 µM) in [13]; 2 µg/mL (≈ 2.18 µM) in assay [11].

On to `C=C[C@]1(C)C[C@@H](OC(=O)CSCCN(CC)CC)[C@]2(C)[C@H](C)CC[C@]3(CCC(=O)[C@H]32)[C@@H](C)[C@@H]1O` [TIAMULIN], for which the MIC turned out to be 128 µg/mL (≈ 259 µM) in [5], 512 µg/mL (≈ 1040 µM) in assay [14] and 1 µg/mL (≈ 2.03 µM) in assay [11].

The compound `O=C(N[C@H](CO)[C@H](O)c1ccc([N+](=O)[O-])cc1)C(Cl)Cl` [CHLORAMPHENICOL] yielded a minimum inhibitory concentration (MIC) in [14] of 64 µg/mL (≈ 198 µM).

For the compound `CCC[C@@H]1C[C@@H](C(=O)N[C@@H]([C@H]2O[C@H](SC)[C@H](O)[C@@H](O)[C@H]2O)[C@H](C)Cl)N(C)C1` [CLINDAMYCIN], the MIC in assay [2] is under 1 µg/mL; in assay [4] it was over 1020 µg/mL; in [5] it was over 1020 µg/mL; in assay [12], 1020 µg/mL (≈ 2410 µM); in assay [13], over 1020 µg/mL; in [14], over 1020 µg/mL. In assay [11], this compound had a minimum inhibitory concentration (MIC) of under 1 µg/mL.

As to `CC(=O)NC[C@H]1CN(c2ccc(N3CCOCC3)c(F)c2)C(=O)O1` [LINEZOLID], the lowest concentration to inhibit growth in [14] (MIC) was 8 µg/mL (≈ 23.7 µM).

Take SPIRAMYCIN: the values for the MIC in [12] and in [13] were 128 µg/mL and over 4000 µg/mL, respectively.

Regarding `CC[C@H]1OC(=O)[C@H](C)[C@@H](O[C@H]2C[C@@](C)(OC)[C@@H](O)[C@H](C)O2)[C@H](C)[C@@H](O[C@@H]2O[C@H](C)C[C@H](N(C)C)[C@H]2O)[C@](C)(O)C[C@@H](C)C(=O)[C@H](C)[C@@H](O)[C@]1(C)O` [ERYTHROMYCIN], the Activity in assay [1] is 11%; in assay [3], 23%; in assay [6] it was 27%; in assay [9], 35%. Further, the minimal inhibitory concentration (MIC) is 0.5 µg/mL (≈ 0.681 µM) in [2]; over 1020 µg/mL in assay [4]; over 1020 µg/mL in assay [5]; 0.5 µg/mL (≈ 0.681 µM) in assay [7]; over 1020 µg/mL in assay [8]; over 1020 µg/mL in assay [14]. Further, the figures for the minimum inhibitory concentration (MIC) in assay [10] and in assay [11] were over 1020 µg/mL and 0.5 µg/mL (≈ 0.681 µM), respectively.

For `CO[C@@H]1[C@@H](O[C@@H]2O[C@H](C)[C@@H](O[C@H]3C[C@@](C)(O)[C@@H](OC(=O)CC(C)C)[C@H](C)O3)[C@H](N(C)C)[C@H]2O)[C@@H](CC=O)C[C@@H](C)[C@@H](O)/C=C/C=C/C[C@@H](C)OC(=O)C[C@H]1OC(C)=O` [JOSAMYCIN], the minimum inhibitory concentration (MIC) in assay [2] is 1 µg/mL (≈ 1.21 µM); in [4] it was over 2000 µg/mL; in assay [12] it was 64 µg/mL (≈ 77.3 µM); in assay [13], over 2000 µg/mL.
